# This is a sample that favours compounds with a hit; in the whole collection about 1.8% have one here.
# ABHD4 inh: ABHD4 (mouse) inhibition, primary FP screen; Q8VD66; purified mABHD4, FP-Rh probe fluorescence polarization; inhibition, % at 8.92 µM; 370,000 tested, 0.54% active; AID 720543;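 active = inhibition exceeding the mean over every tested compound plus 3 SD, cut at about 30% in these data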;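 also: 0% = plate median of compound wells and 100% = S159A mutant with DMSO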
# Target sequence (Q8VD66 whole entry, looked up): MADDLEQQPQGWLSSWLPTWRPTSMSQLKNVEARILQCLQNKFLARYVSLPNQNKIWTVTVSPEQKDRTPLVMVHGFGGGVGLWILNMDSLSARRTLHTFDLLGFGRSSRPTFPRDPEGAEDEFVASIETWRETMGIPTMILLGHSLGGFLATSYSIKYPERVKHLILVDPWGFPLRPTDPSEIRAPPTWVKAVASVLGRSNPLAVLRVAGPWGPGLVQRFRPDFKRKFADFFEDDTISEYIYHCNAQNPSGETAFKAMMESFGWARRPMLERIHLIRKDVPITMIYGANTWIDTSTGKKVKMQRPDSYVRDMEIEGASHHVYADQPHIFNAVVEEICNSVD
#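 Doses – 8.92 µM, single dose · Material – wild-type mouse ABHD4 protein · Replication – single well per compound (singlicate) · Measure – percent inhibition of probe binding, normalized to plate controls · Schedule – 45 min compound pre-incubation plus 60 min probe step, 25 °C · Detection – fluorescence polarization with parallel and perpendicular emission, 525/598 nm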
# Tn6 DDE FP: DD(E)-Tn6 binding inhibition, primary FP screen. P02675. Fibrin DD(E) TRITC-Tn6 fluorescence polarization displacement. inhibition, % at 8.3 µM. 370,000 tested, 0.21% active;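 active = inhibition above a per-campaign cutoff: mean of compounds within control limits plus 3 SD, cut at about 15% in these data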;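 also: 0% = median of all compound wells on the plate and 100% = blocking peptide control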
# Tn7 DDE FP: disrupts Tn7 cyclic peptide binding to fibrin D-Dimer-E complex | P02675 | FP displacement of FITC-Tn7 peptide from fibrin DD(E); 0% = median of compound wells per plate | inhibition, % at 8.3 µM | 370,000 tested, 0.13% active | AID 720508;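 active = inhibition above the mean of compounds falling within the control limits plus 3 SD of them, cut at about 14% in these data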;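 also: 0% = plate median of compound wells and 100% = 10 µM Aha-Tn7 peptide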
#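 Assay system: Human clot-derived fibrin DD(E) complex | Buffer or medium: Tris/NaCl/CaCl2 buffer, pH 7.8 | Repeats: One replicate per compound | Benchmarks: Aha-Tn7 high control | Measure: % inhibition scaled between sample-field median and high-control FP | Schedule: 10 min plus 3 h, room temperature | Signal: Fluorescence polarization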
# HTRA1 inhibitor: blocks human HTRA1 serine peptidase. Q92743. recombinant HTRA1, FP-rhodamine activity-based probe, fluorescence polarization. inhibition, % at 5.96 µM. 340,000 tested, 0.5% active. AID 504803; in the data active = inhibition above about 36%;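 also: 0% = enzyme with DMSO and 100% = wells lacking enzyme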
# TCR-CD3 inh: human TCR-CD3 binding inhibition; inhibition, % at 9.4 µM; TAMRA-labeled TCR probe fluorescence, biochemical; AID 651800; 360,000 tested, 0.37% active; in the data active = inhibition above about 19%;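 also: recombinant mutant TCR 2C K166C tagged with TAMRA read by polarization; 0% = receptor in buffer alone and 100% = receptor with positive control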
# SIAE inh: human SIAE inhibition, primary screen; SIAE FP-Rh probe binding, fluorescence polarization; inhibition, % at 9.66 µM; AID 1053197; Q9HAT2; 370,000 tested, 0.69% active;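 active = inhibition above a cutoff: mean of compounds within the control limits plus 3 SD of those, cut at about 17% in these data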;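 also: 0% = plate median of compound wells and 100% = probe without SIAE protein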
# ABHD4 confirm: ABHD4 (mouse) inhibition, FP confirmation | inhibition, % at 8.92 µM | purified mABHD4, FP-Rh probe fluorescence polarization | 1,800 tested, 55% active | shares compounds with ABHD4 inh;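 active = mean inhibition across replicates above the hit cutoff set in the primary screen, cut at about 30% in these data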;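 also: 0% = wild-type ABHD4 with DMSO and 100% = catalytically dead S159A mutant with DMSO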
# Numbers without * were called inactive; . = not tested or not shown; ! = not active in a repeat.
SMILES,ABHD4 inh,Tn6 DDE FP,Tn7 DDE FP,HTRA1 inhibitor,TCR-CD3 inh,SIAE inh,ABHD4 confirm
O=C(c1ccc2c(c1)OCO2)N1CCC(Oc2cccnc2)CC1,-1,6,5,.,.,-3,.
CC(C)(C)C(=O)/C=C/Nc1ccccc1O,30*,3,-5,8,-1,3,1
O=C1NN(c2ccc(Cl)c(Cl)c2)C(=O)/C1=C/c1ccc(-c2ccccc2C(=O)O)o1,31*,-1,7,2,-4,4,65*
Cc1ccc2c(c1)Sc1c(ccc3ccccc13)N2,30*,-1,0,14,-2,5,38*
CCc1ccc(Nc2n[n+](-c3ccccc3)c(-c3c(Cl)cccc3Cl)s2)cc1,42*,-9,-2,32,4,11,47*
COc1ccc(N2C(=O)CC(Nc3ccc(N4CCOCC4)cc3)C2=O)c(OC)c1 (configuration not stated),49*,4,1,22,10,30*,14
O=C1C=C(c2ccccc2)C(=O)N1Nc1ccccc1,31*,5,-4,0,2,1,24
NCCN1CCN(S(=O)(=O)c2ccc3c(c2)CCN3C(=O)C2CCC2)CC1,5,-1,2,.,.,3,.
CCN(C(=S)NC(=O)C1CC1)c1ccccc1,10,-3,4,2,2,15,.
F[B-](F)(F)c1cc2ccccc2s1,87*,-2,-2,2,7,2,72*
CN(c1ccccc1)c1ccc(/C=C(\CCC(=O)O)c2nc3ccccc3s2)cc1[N+](=O)[O-],69*,-3,5,31,3,14,62*
CCn1c(=O)c(=O)[nH]c2cc(C(=O)NC3CC3)ccc21,7,5,0,3,2,-4,.
CCN(Cc1ccccc1)c1ccccc1,2,-1,1,0,3,3,.
Cc1ccc(-n2c(SCC(=O)Nc3ccccc3-c3ccccc3)nnc2-c2ccccc2)cc1,-16,-8,2,.,.,-1,.
CC(=O)c1sc(N/N=C/c2cccc(O)c2)nc1C,8,5,3,0,0,1,.
COC(=O)C1=C(C)N(Cc2ccccc2)C(=NCc2cccc(C(F)(F)F)c2)N[C@H]1c1cccc(F)c1,37*,6,9,-35,3,-1,44*
Cc1ccc(OC(=S)Nc2ccc(F)cc2)cc1,9,0,-3,1,9,-5,.
Oc1cccc(-c2nnc(-c3cccc(O)c3)nn2)c1,42*,-10,6,-1,3,-1,60*
Cc1ccc(OC(=S)Nc2ccc(O)cc2)cc1,44*,2,-7,3,18,4,0
CCOC(=O)C1=C(O)/C(=C/c2ccc(CNC(=O)C(=O)Nc3ccc(C)cc3)o2)N=C1C,29,0,-5,32,-7,9,.
O=C(/C=C/Nc1ccc(Nc2ccccc2)cc1)c1cccs1,34*,-4,4,33,-1,11,-2
COc1ccc(Cl)cc1NS(=O)(=O)c1ccc2c(c1)NC(=O)CCS2,32*,0,-2,5,-2,-2,26
COCCNC(=O)C(c1ccc(F)cc1)N(Cc1ccccc1)C(=O)CCC(=O)Nc1ccccn1 (configuration not stated),-1,12,-4,1,-5,-2,.
COc1ccc(N2CC(C(=O)Nc3ccc([N+](=O)[O-])cc3Br)CC2=O)cc1 (configuration not stated),5,-3,-6,-6,7,6,.
Cn1c2ccccc2c2cc(/C=N/NC(=O)c3cc(O)cc(O)c3)ccc21,-30,-22,-1,-41,12,-22,.
Cn1c(/C=C/c2ccc(Cl)cc2)nc2ccccc2c1=O,57*,-2,7,0,5,-2,-18
Cc1ccc(O)c(C(C)c2c[nH]c3ccccc23)c1 (configuration not stated),-12,8,11,.,.,-3,.
C/C=C/c1ccc(O)c(OC)c1,-6,4,10,4,1,11,.
O=C(OC12CCCN(C1)/C(=C/c1cccc(Cl)c1)C2)c1ccno1 (configuration not stated),0,-2,-4,.,.,1,.
O=C(NN=Cc1ccc(O)cc1)c1cc(-c2ccc(Cl)cc2)n[nH]1,-25,-6,1,.,.,-6,.

# Compound activity deposited in PubChem by The Scripps Research Institute Molecular Screening Center.
